Results taken from ChEMBL document CHEMBL1122458, “beta-Carbolines as benzodiazepine receptor ligands. 1. Synthesis and benzodiazepine receptor interaction of esters of beta-carboline-3-carboxylic acid” (J Med Chem, 1983).

What was measured:
[1] = biological target: GABA-A receptor; anion channel (Mus musculus) (UniProt Q8BHJ7+P26048+Q8QZW7+P50571+Q9R0Y8+P22723+A2AMW3+P62812+Q9JLF1+P26049+P22933+Q9D6F4+P63080+P27681+P16305); test: In vivo inhibition of specific [3H]flunitrazepam binding in mouse brain 10 minute after iv administration of 15 uM/Kg; assay type: organism-based
Procedure, shortened: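 Mouse brain ex vivo: specific [3H]flunitrazepam binding measured 10 min after iv dosing at 15 µmol/kg; reported as percent inhibition of specific binding, mean ± SEM of four determinations.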

[2] = biological target: GABA-A receptor; anion channel; test: Concentration that inhibits specific [3H]flunitrazepam binding to benzodiazepine receptor in bovine brain
Procedure, shortened: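 Bovine cortex (frozen, -20 °C) homogenized in 50 mM Tris-HCl pH 7.4, spun 48000g 10 min, pellet resuspended; incubated 45 min with 0.2 nM [3H]flunitrazepam (final) and displacers. Rapid filtration over GF-B filters, three ice-cold washes, scintillation counting. Nonspecific binding with 10 µM diazepam. IC50 by log probit analysis, four to six concentrations, each in triplicate.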

Compound | inhibition [1] | IC50 [2]
CCOC(=O)c1cc2c(cn1)[nH]c1ccccc12 | 61.7% | 1.4 nM
CCCCOC(=O)C1Cc2c([nH]c3ccccc23)CN1 (stereo unspecified) |  | 4800 nM
O=C(O)c1cc2c3ccccc3nc-2c[nH]1 |  | 7200 nM
CCOC(=O)C1Cc2c([nH]c3ccccc23)CN1 (stereo unspecified) |  | 6000 nM
CCCCOC(=O)c1cc2c(cn1)[nH]c1ccccc12 | 54.9% | 29 nM
CCCOC(=O)c1cc2c(cn1)[nH]c1ccccc12 | 62.7% | 4.6 nM
COCCOC(=O)c1cc2c3ccccc3nc-2c[nH]1 | 34.6% | 145 nM
O=C(O)C1Cc2c([nH]c3ccccc23)CN1 (stereo unspecified) |  | 22000 nM
COC(=O)c1cc2c(cn1)[nH]c1ccccc12 [BETA-CCM] | 51.2% | 2.5 nM
O=C(OCc1cccnc1)c1cc2c3ccccc3nc-2c[nH]1 | 49.4% | 34 nM
O=C(OCCF)c1cc2c3ccccc3nc-2c[nH]1 | 55.3% | 27 nM
COC(=O)C1Cc2c([nH]c3ccccc23)CN1 (stereo unspecified) | 6.1% | 250 nM
O=C(OCCCl)c1cc2c3ccccc3nc-2c[nH]1 | 89% | 22 nM
O=C(OCc1ccccc1)c1cc2c3ccccc3nc-2c[nH]1 | 38.4% | 21 nM
[2H]C([2H])([2H])OC(=O)c1cc2c(cn1)[nH]c1ccccc12 |  | 5.3 nM
O=C(OCc1ccccc1)C1Cc2c([nH]c3ccccc23)CN1 (stereo unspecified) |  | 2700 nM
CN(C)CCOC(=O)c1cc2c3ccccc3nc-2c[nH]1 | 13.4% | 330 nM
CCCOC(=O)C1Cc2c([nH]c3ccccc23)CN1 (stereo unspecified) |  | 4400 nM
N#CCCOC(=O)c1cc2c3ccccc3nc-2c[nH]1 | 44.4% | 27 nM
